From ChEMBL document CHEMBL1955865, “Synthesis of novel spirooxindole derivatives by one pot multicomponent reaction and their antimicrobial activity” (2012)
Values after ≈ are worked out from the molar mass of the structure shown. Active and inactive are the calls of the source. The calls are words filed in the database; no cut-off is given here.

How the values were obtained:
Klebsiella pneumoniae [1] = experiment: Antibacterial activity against Klebsiella pneumoniae MTCC 109 at 1000 ug/disc after 24 hrs by disc diffusion assay; format: functional; details: for zone of inhibition at 1000 µg/disc: MTCC 109, 24 h, read-out: IZ
Outline: (§1)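 Disc diffusion on Mueller Hinton agar. Cultures (about 10^4 CFU/ml) were swabbed on and dried 10 min. Discs loaded at 1000 µg/disc were left 30 min at room temperature for diffusion, with a solvent negative control. Plates were incubated 24 h at 37 °C. Inhibition zones were measured in mm, and the experiment was done twice.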

Micrococcus luteus [2] = experiment: Antibacterial activity against Micrococcus luteus after 24 hrs by twofold serial dilution method; format: functional
Outline: (§2)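 Bacteria grown in Mueller Hinton broth for 24 h at 37 °C and diluted to about 10^4 CFU/ml. Compound in 2% DMSO was serially diluted two-fold (1000 to 15.62 µg/ml) in medium in 96-well plates and inoculated. Plates were incubated 24 h at 37 °C. 5 µl of broth was spotted onto MHA, and MIC was taken as the lowest concentration with no visible growth on agar.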

Staphylococcus aureus [3] = experiment: Antibacterial activity against methicillin-resistant Staphylococcus aureus at 1000 ug/disc after 24 hrs by disc diffusion assay; format: functional; details: for zone of inhibition at 1000 µg/disc: read-out: IZ
Outline: (§3)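 Disc diffusion on Mueller Hinton agar. Bacteria were grown 24 h at 37 °C in MHB and diluted to about 10^4 CFU/ml, swabbed onto plates and dried 10 min. Discs were loaded at 1000 μg/disc and held 30 min at room temperature for diffusion. Solvent served as negative control. After 24 h at 37 °C, inhibition zones were read in mm; run twice.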

Candida albicans [4] = experiment: Antifungal activity against Candida albicans MTCC 227 after 48 to 72 hrs by twofold serial dilution method; format: functional
Outline: (§4)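 Broth two-fold serial dilution, 1000 to 15.62 µg/ml, with compound dissolved in 2% DMSO, in 96-well plates. Filamentous fungal spores came from 10-day SDA slants at 28 °C, and yeast from SDB grown 48 h at 28 °C. Incubation was 48-72 h at 28 °C. MIC was the lowest concentration with no visible fungal growth.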

Salmonella typhimurium [5] = experiment: Antibacterial activity against Salmonella Typhimurium MTCC 1251 at 1000 ug/disc after 24 hrs by disc diffusion assay; format: functional, Salmonella enterica subsp. enterica serovar Typhimurium; details: Salmonella enterica, MTCC 1251, 24 h; read-out: IZ; outline: as §1
[6] = test system: Salmonella enterica subsp. enterica serovar Paratyphi B; experiment: Antibacterial activity against Salmonella paratyphi B at 1000 ug/disc after 24 hrs by disc diffusion assay; format: functional; details: for zone of inhibition at 1000 µg/disc: read-out: IZ; outline: as §3
[7] = test system: Salmonella enterica subsp. enterica serovar Paratyphi B; experiment: Antibacterial activity against Salmonella paratyphi B after 24 hrs by twofold serial dilution method; format: functional
Outline: (§5)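 Broth microdilution in MHB following the standard bacterial reference method. Compound was dissolved in DMSO (2%) and serially diluted two-fold from 1000 to 15.62 µg/ml in 96-well plates, with an inoculum of about 10^4 CFU/ml. Streptomycin and ciprofloxacin were positive controls. After 24 h at 37 °C, 5 µl of broth was subcultured on MHA. MIC was the lowest concentration without visible growth on agar.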

[8] = Antifungal activity against Malassezia pachydermatis at 1000 ug/disc after 48 hrs by disc diffusion assay; format: functional
Outline: (§6)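 Fungal disc diffusion with inoculum from SDA spores (filamentous) or SDB culture (yeast). Test cultures were swabbed on agar, and discs at 1000 µg/disc were left 30 min at room temperature, with a solvent negative control. Plates were incubated 48 h at 27 °C. Zone of inhibition was measured in mm, and the experiment was repeated twice.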

Salmonella typhimurium [9] = experiment: Antibacterial activity against Salmonella Typhimurium MTCC 1251 after 24 hrs by two-fold serial dilution method; format: functional, Salmonella enterica subsp. enterica serovar Typhimurium; details: Salmonella enterica, MTCC 1251, 24 h; outline: as §2
Micrococcus luteus [10] = experiment: Antibacterial activity against Micrococcus luteus at 1000 ug/disc after 24 hrs by disc diffusion assay; format: functional; details: read-out: IZ; outline: as §1
Botrytis cinerea [11] = experiment: Antifungal activity against Botrytis cinerea at 1000 ug/disc after 48 hrs by disc diffusion assay; format: functional; details: for zone of inhibition at 1000 µg/disc: read-out: IZ; outline: as §6
Klebsiella aerogenes [12] = experiment: Antibacterial activity against Enterobacter aerogenes MTCC 111 after 24 hrs by twofold serial dilution method; format: functional; details: MTCC 111, 24 h; outline: as §2
Proteus vulgaris [13] = experiment: Antibacterial activity against Proteus vulgaris MTCC 1771 at 1000 ug/disc after 24 hrs by disc diffusion assay; format: functional; details: MTCC 1771, 24 h, read-out: IZ; outline: as §1
Botrytis cinerea [14] = experiment: Antifungal activity against Botrytis cinerea after 48 to 72 hrs by twofold serial dilution method; format: functional; outline: as §4
Staphylococcus aureus [15] = experiment: Antibacterial activity against Staphylococcus aureus MTCC 96 at 1000 ug/disc after 24 hrs by disc diffusion assay; format: functional; details: for zone of inhibition at 1000 µg/disc: MTCC 96, 24 h, read-out: IZ; outline: as §1
Candida albicans [16] = experiment: Antifungal activity against Candida albicans MTCC 227 at 1000 ug/disc after 48 hrs by disc diffusion assay; format: functional; details: for zone of inhibition at 1000 µg/disc: MTCC 227, 48 h, read-out: IZ; outline: as §6
[17] = Antifungal activity against Malassezia pachydermatis after 48 to 72 hrs by twofold serial dilution method; format: functional; outline: as §4
Klebsiella aerogenes [18] = experiment: Antibacterial activity against Enterobacter aerogenes MTCC 111 at 1000 ug/disc after 24 hrs by disc diffusion assay; format: functional; details: for zone of inhibition at 1000 µg/disc: MTCC 111, 24 h, read-out: IZ; outline: as §1
Klebsiella pneumoniae [19] = experiment: Antibacterial activity against Klebsiella pneumoniae MTCC 109 after 24 hrs by twofold serial dilution method; format: functional; details: MTCC 109, 24 h; outline: as §2
Staphylococcus aureus [20] = experiment: Antibacterial activity against methicillin-resistant Staphylococcus aureus after 24 hrs by twofold serial dilution method; format: functional; outline: as §5
Staphylococcus aureus [21] = experiment: Antibacterial activity against Staphylococcus aureus MTCC 96 after 24 hrs by twofold serial dilution method; format: functional; details: MTCC 96, 24 h; outline: as §2
Proteus vulgaris [22] = experiment: Antibacterial activity against Proteus vulgaris MTCC 1771 after 24 hrs by twofold serial dilution method; format: functional; details: MTCC 1771, 24 h; outline: as §2

| SMILES | zone of inhibition at 1000 µg/disc (Klebsiella pneumoniae [1]) [mm] | zone of inhibition at 1000 µg/disc (Staphylococcus aureus [3]) [mm] | zone of inhibition at 1000 µg/disc (Salmonella typhimurium [5]) [mm] | zone of inhibition at 1000 µg/disc [6] [mm] | inhibition zone (IZ) [8] | zone of inhibition at 1000 µg/disc (Micrococcus luteus [10]) [mm] | zone of inhibition at 1000 µg/disc (Botrytis cinerea [11]) [mm] | zone of inhibition at 1000 µg/disc (Proteus vulgaris [13]) [mm] | zone of inhibition at 1000 µg/disc (Staphylococcus aureus [15]) [mm] | zone of inhibition at 1000 µg/disc (Candida albicans [16]) [mm] | zone of inhibition at 1000 µg/disc (Klebsiella aerogenes [18]) [mm] | inhibition zone (IZ) (Staphylococcus aureus [3]) | further results |
| --- | --- | --- | --- | --- | --- | --- | --- | --- | --- | --- | --- | --- | --- |
| Cc1ccc2c(c1)C1(C(=O)N2)C2=C(CN1C)C(=O)c1ccccc1C2=O (stereo not drawn) | 13 | 12 | 12 | 11 | 12 mm | 13 | 9 | 9 | 15 | 8 | 13 | – | MIC (Micrococcus luteus [2]): 62.5 µg/mL (≈ 181 µM); MIC (Candida albicans [4]): 250 µg/mL (≈ 726 µM); MIC [7]: 125 µg/mL (≈ 363 µM); MIC (Salmonella typhimurium [9]): 250 µg/mL (≈ 726 µM); MIC (Klebsiella aerogenes [12]): 125 µg/mL (≈ 363 µM); MIC (Botrytis cinerea [14]): 250 µg/mL (≈ 726 µM); MIC [17]: 125 µg/mL (≈ 363 µM); MIC (Klebsiella pneumoniae [19]): 62.5 µg/mL (≈ 181 µM); MIC (Staphylococcus aureus [20]): 125 µg/mL (≈ 363 µM); MIC (Staphylococcus aureus [21]): 31.2 µg/mL (≈ 90.7 µM); MIC (Proteus vulgaris [22]): 250 µg/mL (≈ 726 µM) |
| C#CCN1C(=O)C2(C3=C(C(=O)c4ccccc4C3=O)C3CCCN32)c2ccccc21 (stereo not drawn) | – | – | 9 | 8 | inactive | 9 | 9 | 8 | – | 8 | – | inactive | inhibition zone (IZ) (Klebsiella pneumoniae [1]): inactive; inhibition zone (IZ) (Staphylococcus aureus [15]): inactive; inhibition zone (IZ) (Klebsiella aerogenes [18]): inactive |
| CN1C(=O)C2(C3=C(C(=O)c4ccccc4C3=O)C3CCCN32)c2ccccc21 (stereo not drawn) | 9 | 8 | 11 | – | 10 mm | 9 | 8 | 8 | 10 | 10 | 9 | – | inhibition zone (IZ) [6]: inactive |
| CN1CC2=C(C(=O)c3ccccc3C2=O)C12C(=O)N(Cc1ccccc1)c1ccccc12 (stereo not drawn) | 10 | 8 | 9 | 8 | 9 mm | 9 | 10 | 8 | 9 | 8 | 8 | – | – |
| CC(=O)N1CCN(c2ccc(OCC3COC(Cn4ccnc4)(c4ccc(Cl)cc4Cl)O3)cc2)CC1 (stereo not drawn) [KETOCONAZOLE] | – | – | – | – | 28 mm | – | – | – | – | 22 | – | – | MIC (Candida albicans [4]): 25 µg/mL (≈ 47 µM); inhibition zone (IZ) (Botrytis cinerea [11]): inactive; MIC (Botrytis cinerea [14]): 25 µg/mL (≈ 47 µM); MIC [17]: 15 µg/mL (≈ 28.2 µM) |
| CN1CC2=C(C(=O)c3ccccc3C2=O)C12C(=O)c1cccc3cccc2c13 (stereo not drawn) | 9 | – | 10 | – | 8 mm | 8 | 9 | 8 | 9 | 8 | – | inactive | inhibition zone (IZ) [6]: inactive; inhibition zone (IZ) (Klebsiella aerogenes [18]): inactive |
| CN1CC2=C(C(=O)c3ccccc3C2=O)C12C(=O)c1ccccc1C2=O | 9 | – | 10 | 9 | inactive | 8 | 9 | 8 | 9 | – | 8 | inactive | inhibition zone (IZ) (Candida albicans [16]): inactive |
